This is a sample that favours compounds with a hit; in the whole collection about 2.7% have one here.
FGF22 binding – FGF22 (human) thermal shift binding. recombinant FGF22 thermal shift, SYPRO orange fluorescence; percent of sucrose octasulfate shift, DMSO zero. activity (Tm shift, normalised), % at 9.99 µM. actives 1.5% (n = 340,000). AID 651658;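 active = mean Tm shift, scaled 0 neutral to 100 positive control, at about 1.3% or above, every replicate too, limit read from the data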
F508del corr – CFTR F508del correction in bronchial cells; CFBE cells, YFP halide quenching; stimulated with forskolin plus potentiator P3; % fluorescence drop versus neutral controls; activity (quench increase), % at 7.58 µM; actives 0.36% (n = 350,000); AID 720511;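 active = mean added fluorescence quench of at least 8% versus neutral control, with both replicates also reaching 8%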;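 also: cells transiently co-express mutant CFTR-F508del with the halide-sensitive YFP; corrector assay measuring rescue of mutant channel to the surface after 24 h compound exposure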
E-sel inducer – induces E-selectin expression in human endothelial cells; P16581; HUVEC E-selectin immunofluorescence imaging; normalized: neutral wells 0, TNF-alpha wells 100; activation, % at 7.58 µM; actives 0.37% (n = 260,000);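 active = mean E-selectin-positive cell signal at least 10% of the positive control, reached in at least 60% of replicates, without over 20% cell loss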
Target sequence (P16581 whole entry, looked up): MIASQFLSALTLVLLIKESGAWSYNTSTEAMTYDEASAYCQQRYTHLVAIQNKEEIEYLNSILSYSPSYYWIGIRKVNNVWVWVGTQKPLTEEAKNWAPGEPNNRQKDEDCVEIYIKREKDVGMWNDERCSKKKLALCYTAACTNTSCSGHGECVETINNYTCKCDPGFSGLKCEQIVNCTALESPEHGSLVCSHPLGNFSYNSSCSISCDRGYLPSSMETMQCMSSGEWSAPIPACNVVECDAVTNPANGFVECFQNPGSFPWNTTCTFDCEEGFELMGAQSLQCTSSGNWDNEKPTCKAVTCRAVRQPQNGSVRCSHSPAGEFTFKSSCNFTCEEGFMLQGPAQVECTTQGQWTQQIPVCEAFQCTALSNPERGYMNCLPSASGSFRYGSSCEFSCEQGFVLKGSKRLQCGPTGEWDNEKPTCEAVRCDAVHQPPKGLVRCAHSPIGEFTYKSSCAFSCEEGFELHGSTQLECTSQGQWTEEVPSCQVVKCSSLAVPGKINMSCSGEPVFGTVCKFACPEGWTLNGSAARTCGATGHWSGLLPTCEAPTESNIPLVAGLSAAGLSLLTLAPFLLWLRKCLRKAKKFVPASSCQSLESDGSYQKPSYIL
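Assay system: HUVEC, human umbilical vein endothelial cells / Amount: 3,000 HUVEC/well / Controls: TNF-alpha positive control, DMSO neutral control / Compound dosing: single concentration / Medium: EGM-2 over gelatin coat / Evaluation: percent E-selectin-positive cells / Signal: immunofluorescence imaging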
S100A4 MyoIIA – inhibitors of human S100A4 binding to myosin IIA peptide | actives 0.14% (n = 360,000) | inhibition, % at 10.7 µM | S100A4/TAMRA-MyoIIA peptide fluorescence polarization | AID 652163;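 active = mean inhibition of at least 70% across replicates, with every replicate also reaching that level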
Target sequence (P26447 whole entry, looked up): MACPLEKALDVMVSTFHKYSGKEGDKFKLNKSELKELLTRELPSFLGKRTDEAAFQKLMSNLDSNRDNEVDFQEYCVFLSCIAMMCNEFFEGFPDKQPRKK
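Test system: S100A4 monomer protein. Medium: HEPES buffer with Ca2+, pH 7.2. Reagent: fluorescent myosin IIA peptide, 5 nM. Compound dosing: single-point compound testing. Timing: 5 min between mix addition and reading. Benchmarks: DMSO neutral and TFP positive wells.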
HIV Env fusion – HIV envelope-mediated fusion inhibition; HeLa-JRFL Env/CEM21 cell fusion, luciferase; inhibition, % at 12.3 µM; actives 1.1% (n = 360,000); AID 651610;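 active = mean replicate inhibition score of at least 50 and every replicate individually at or above 50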
Each line names hits and unclear results; the compound was inactive in the other large screens; [ ] = remark or other dose.

Cc1nc([N+](=O)[O-])c(SCC(O)CCl)n1Cc1ccc(Cl)cc1 (stereo not given)	FGF22 binding 43 (no result: E-sel inducer)
CC(C)NC(=O)Nc1ccc2c(c1)C(=O)N([C@@H](C)CO)C[C@@H](C)[C@@H](CN(C)C)O2	none
COc1ccc(Nc2nc3ccccc3s2)cc1	FGF22 binding 2.6 (no result: F508del corr, E-sel inducer)
CCC(=O)N(C)C[C@@H]1Oc2cc(C#CC3CCCC3)ccc2S(=O)(=O)N([C@H](C)CO)C[C@H]1C	none
CC(C)(C)N1C(=O)[C@H]2[C@@H](c3ccc(Br)cc3)N3C(=O)N(c4ccccc4)C(=O)[C@@]3(C)[C@H]2C1=O	HIV Env fusion 104
O=C(Nc1ccc2c(c1)OCO2)Nc1ccc2c(c1)OCO2	none (no result: E-sel inducer)
O=C(C[C@H]1CC[C@@H]2[C@H](COC[C@H](O)CN2Cc2ccc3c(c2)OCO3)O1)Nc1ccc(-c2ccccc2)cc1	none
Cc1ccc(C2NC(=S)NC3=C2C(=O)CCC3)cc1 (stereo not given)	FGF22 binding 43.1
OCCC1CN(CCCn2cccn2)CCN1Cc1ccccc1 (stereo not given)	FGF22 binding 43.0 (no result: F508del corr, E-sel inducer)
C#Cc1cccc(C(=O)N(Cc2cccnc2)CC2CCCN(C3CCCCC3)C2)c1 (stereo not given)	FGF22 binding 43, HIV Env fusion inconclusive
CC(CN1CCCCC1)OC(=O)c1ccco1 (stereo not given)	E-sel inducer 39
COc1ccc(C=NNC(=S)NN=Cc2ccc(OC)c(OC)c2)cc1OC	none
Cc1noc(C)c1NC(=O)N(C)C[C@H]1Oc2ncc(C#CC(C)C)cc2C(=O)N([C@H](C)CO)C[C@H]1C	none
C[C@@H]1CCCCO[C@@H](CN(C)Cc2ccc3c(c2)OCO3)[C@H](C)CN([C@@H](C)CO)C(=O)c2cc(NC(=O)Nc3cccc4ccccc34)ccc2O1	none (no result: S100A4 MyoIIA)
COC(=O)c1ccc2c(c1)NC(=O)CS2	none
O=S(=O)(Nc1cccc2[nH]ncc12)c1cccs1	E-sel inducer 33
COc1ccc(CCNc2ncnc3c2oc2ccccc23)cc1OC	F508del corr 9.3 (no result: E-sel inducer, HIV Env fusion)
CC(C)(C)c1ccccc1NC(=O)CN1C(=O)NC2(CCCCCC2)C1=O	F508del corr 30.0 (no result: HIV Env fusion)
CC(=O)c1ccc(NC(=S)N2CCCCCC2)cc1	none
CCCCn1c(C(C)NC(=O)CCC)nc2ccccc21 (stereo not given)	none
O=C1NC(=Nc2cccnc2)S/C1=C/c1ccc(F)cc1	F508del corr 14.3 (no result: E-sel inducer)
COc1cc(OC)cc(C(=O)N2CCN(Cc3cccc(F)c3)CC2)c1	none (no result: FGF22 binding, F508del corr, E-sel inducer, S100A4 MyoIIA)
CC(C)NC(=O)N(C)C[C@@H]1Oc2c(NC(=O)Nc3ccc(C(F)(F)F)cc3)cccc2C(=O)N([C@H](C)CO)C[C@@H]1C	none (no result: FGF22 binding, E-sel inducer)
CCOC(=O)[C@H]1[C@H]2COc3ccccc3[C@@H]2N2C(=O)c3c(C)cc(C)cc3NC(=O)[C@@]12C	HIV Env fusion 89
CC(NC(=O)C12CC3CC(C)(CC(C)(C3)C1)C2)c1ccncc1 (stereo not given)	HIV Env fusion 65 (no result: E-sel inducer)
COC(=O)N1[C@H](C)C=C[C@]1(Cc1ccccc1)C(=O)NCCCNc1ncc(C(F)(F)F)cc1Cl	HIV Env fusion 103
C[C@@H]1CN([C@H](C)CO)C(=O)c2cccc(NC(=O)Nc3ccccc3)c2O[C@@H]1CN(C)Cc1ccc2c(c1)OCO2	none (no result: HIV Env fusion)
CO[C@H]1CN(C)C(=O)c2ccc(NS(C)(=O)=O)cc2OC[C@@H](C)N(C(=O)CC2CC2)C[C@@H]1C	none (no result: HIV Env fusion)
CCC1(CC)Cc2ccccc2C(=O)N1	none
O=C(c1ccccc1F)N1CC2(C1)[C@H](c1ccccc1)[C@@H](CO)N2CC1CC1	none (no result: HIV Env fusion)
Cc1noc(C)c1NC(=O)N(C)C[C@H]1Oc2ccc(NS(C)(=O)=O)cc2CC(=O)N([C@H](C)CO)C[C@@H]1C	none (no result: S100A4 MyoIIA)
CCOc1ccc(NC(=O)Nc2ccc(NC(C)=O)cc2)cc1	none (no result: F508del corr, E-sel inducer)
COc1ccc(CCn2c(NN)nc3c2c(=O)[nH]c(=O)n3C)cc1	F508del corr inconclusive
COc1ccc(S(=O)(=O)NNC(=O)C2CC(c3cccnc3)=NO2)cc1 (stereo not given)	FGF22 binding 43.6 (no result: E-sel inducer)
COc1cccc(S(=O)(=O)Nc2ccc3c(c2)[C@H]2C[C@H](CC(=O)NCc4ccc(Cl)cc4)O[C@@H](CO)[C@H]2O3)c1	HIV Env fusion 57[16.7 µM]
O=C1NCCCN1Cc1ccc(F)cc1	none (no result: FGF22 binding, F508del corr, E-sel inducer, S100A4 MyoIIA)
CC(=O)c1ccc(N=C2SCCCN2C(=O)C2CCCC2)cc1	FGF22 binding 43.0
COc1ccc(CNc2ncnc3c2[nH]c2ccccc23)cc1	none (no result: E-sel inducer)
O=C(Nc1ccc2c(c1)CCC2)C1CCN(c2c3c(nc4ncnn24)CCC3)CC1	HIV Env fusion 96.4 (no result: FGF22 binding, F508del corr, E-sel inducer, S100A4 MyoIIA)
O=C1OCCC1Sc1nnc(-c2ccc(Cl)cc2Cl)o1 (stereo not given)	HIV Env fusion 59
Cc1c(C(=O)Nc2nccs2)sc2nc(-c3cccs3)cc(C(F)(F)F)c12	HIV Env fusion 57 (no result: FGF22 binding, F508del corr, E-sel inducer, S100A4 MyoIIA)
COc1cc(C(=O)NC(=S)Nc2ccc3c(c2)OCO3)cc(OC)c1OC	none (no result: E-sel inducer)
COc1ccc(CCNc2ncnc3sccc23)cc1OC	none
COc1cccc(CN2CCN(CCc3ccccc3)C(CCO)C2)c1OC (stereo not given)	FGF22 binding 44.0 (no result: E-sel inducer)
CCN(CC)CCNc1ccc(CO)c2oc3cc(Cl)ccc3c(=O)c12	F508del corr 9.0 (no result: E-sel inducer)
Nc1nnnn1CC(=O)N/N=C/c1cc([N+](=O)[O-])ccc1Cl	FGF22 binding 43
Cc1ccc(C)n1-c1ccc(-c2ccn[nH]2)cc1	FGF22 binding 43
COc1ccc(NC(=O)N(C)C[C@@H]2OCCCC[C@H](C)Oc3ccc(NC(=O)NC4CCCCC4)cc3C(=O)N([C@H](C)CO)C[C@@H]2C)cc1	none (no result: E-sel inducer)
Cc1noc(C)c1S(=O)(=O)N(C)C[C@@H]1OCCCC[C@H](C)Oc2ccc(NS(C)(=O)=O)cc2C(=O)N([C@H](C)CO)C[C@H]1C	none (no result: HIV Env fusion)
C[C@H](CO)N1C[C@H](C)[C@H](CN(C)C(=O)C2CCC2)Oc2cc(C3=CCCC3)ccc2S1(=O)=O	none
O=S(=O)(Nc1ccc(F)cc1Cl)c1ccc(-c2cnc(C3CC3)o2)cc1	F508del corr 14.0 (no result: E-sel inducer)
CCOC(=O)N1CCN(S(=O)(=O)c2ccc(C)c(C(=O)NC3CCCCC3)c2)CC1	S100A4 MyoIIA 127.3
Cc1noc(C)c1NC(=O)N(C)C[C@H]1Oc2ccc(NS(=O)(=O)c3ccc(Cl)cc3)cc2CC(=O)N([C@@H](C)CO)C[C@@H]1C	none
CN(C)CCCNC(=O)C[C@@H]1CC[C@@H]2[C@H](COC[C@@H](O)CN2C(=O)c2ccncc2)O1	none

Screening results: PubChem, Broad Institute
